For 30 molecules, activation, potentiation and outcome results are on record in PubChem BioAssay.

Structures are written as SMILES. Calls of active or inactive are those of the source.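 The calls were made as follows, unless noted: active = current rise at least 3 SD above the untreated control mean in each of two repeat wells; inactive = the rest.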

Test [1] can be described thus: nonspecific flux increase, KCNQ1-free cells – parental CHO cells, counter-screen for KCNQ1 potentiator project (AID 493006;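 active = duplicate-averaged activation above buffer control mean plus 5 SD of those controls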). Particulars: parental CHO-K1 cells, FluxOR thallium flux, at 10 µM; hits give high values. In short, it runs like this: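 Assay system: Untransfected host CHO-K1 cells with FluxOR thallium dye | Probe or stimulus: Potassium/thallium depolarization pulse | Schedule: Overnight 37 °C plating, 90 min RT dye, 20 min compound | Detection: Kinetic thallium-flux fluorescence | Read-out: Max-minus-min fluorescence over baseline, percent of buffer-to-R-L3 span | Benchmarks: Low control buffer, high control R-L3 activator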
A general note: Counterscreens check selectivity or assay interference.

The target of test [2] is Potassium voltage-gated channel subfamily KQT member 1 (Homo sapiens) (UniProt P51787). Nature of the test: enhancement of KCNQ1 channel thallium flux – FluxOR thallium flux, CHO cells, duplicates, confirmation (AID 493007;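 active = potentiation averaged over duplicate wells exceeding buffer-only control mean by more than 3 SD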;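 as to outcome: cells depolarized by a potassium plus thallium sulfate stimulus after compound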). Particulars: KCNQ1 cell line, FluxOR thallium flux fluorescence, at 10 µM; hits give high values, % of reference activator effect, buffer zero. The procedure, abridged:
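Material: KCNQ1-expressing CHO cell line; Incubation: FluxOR dye loading 90 min, compound exposure 20 min, room temperature; Detection: FluxOR Tl+ flux fluorescence, 10 s baseline plus 110 s recording; Read-out: percent activation between buffer and R-L3 responses; Control set: buffer-only wells as 0% and R-L3 activator as 100%; Replication: duplicate wells per compound.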

The target in test [3] is Potassium voltage-gated channel subfamily KQT member 2 (Rattus norvegicus) (UniProt O88943). Nature of the test: KCNQ2 thallium flux enhancement – KCNQ2-CHO-K1 cells, selectivity assay for KCNQ1 potentiator project (AID 493009;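 active = mean duplicate potentiation above the buffer control mean plus 5 SD of buffer wells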;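 also: assay conditions were tuned for KCNQ1 rather than KCNQ2 modulators; signal is max minus min fluorescence divided by baseline after thallium stimulus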). Conditions: FluxOR thallium flux fluorescence, at 10 µM; hits give high values, scaled: buffer 0, activator control 100.
Test [4] concerns the target Potassium voltage-gated channel subfamily KQT member 1 (Homo sapiens) (UniProt P51787). Nature of the test: KCNQ1 activators by electrophysiology – IonWorks patch clamp, KCNQ1-CHO cells, orthogonal assay for KCNQ1 potentiator project, confirmation (AID 493184). Particulars: automated patch clamp current, at 10 µM; hits give high values. The procedure, abridged: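 assay system = KCNQ1-expressing CHO cells | medium = external bath solution at pH 7.4 | probe or stimulus = 2,000 ms depolarization, -90 to +40 mV | compound dosing = 10 µM final, single point | measured by = automated voltage clamp, amphotericin B perforated patch | measure = percent current increase versus pre-compound level | replication = duplicates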
Background: In patch-clamp work, channel activity is measured electrically.

Potassium voltage-gated channel subfamily KQT member 1 (Homo sapiens), sequence (P51787 whole entry, looked up): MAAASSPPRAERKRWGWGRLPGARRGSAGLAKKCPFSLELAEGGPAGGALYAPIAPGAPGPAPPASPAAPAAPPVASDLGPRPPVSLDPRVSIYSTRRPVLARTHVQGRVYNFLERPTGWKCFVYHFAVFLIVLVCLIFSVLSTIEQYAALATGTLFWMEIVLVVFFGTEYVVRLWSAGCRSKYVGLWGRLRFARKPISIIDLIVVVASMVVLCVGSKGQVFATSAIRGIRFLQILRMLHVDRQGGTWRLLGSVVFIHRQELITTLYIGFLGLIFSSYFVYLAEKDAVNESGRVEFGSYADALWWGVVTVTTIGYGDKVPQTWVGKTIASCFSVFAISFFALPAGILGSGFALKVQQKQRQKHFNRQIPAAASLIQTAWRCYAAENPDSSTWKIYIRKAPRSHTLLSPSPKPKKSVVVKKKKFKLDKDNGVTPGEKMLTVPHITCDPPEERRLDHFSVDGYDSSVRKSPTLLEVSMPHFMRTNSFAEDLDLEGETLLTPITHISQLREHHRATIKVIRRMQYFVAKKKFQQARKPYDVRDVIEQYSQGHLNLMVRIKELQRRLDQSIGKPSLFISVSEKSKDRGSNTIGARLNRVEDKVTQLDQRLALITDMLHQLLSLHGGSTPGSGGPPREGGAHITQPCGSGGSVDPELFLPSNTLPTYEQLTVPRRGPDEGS
Potassium voltage-gated channel subfamily KQT member 2 (Rattus norvegicus), sequence (O88943 whole entry, looked up): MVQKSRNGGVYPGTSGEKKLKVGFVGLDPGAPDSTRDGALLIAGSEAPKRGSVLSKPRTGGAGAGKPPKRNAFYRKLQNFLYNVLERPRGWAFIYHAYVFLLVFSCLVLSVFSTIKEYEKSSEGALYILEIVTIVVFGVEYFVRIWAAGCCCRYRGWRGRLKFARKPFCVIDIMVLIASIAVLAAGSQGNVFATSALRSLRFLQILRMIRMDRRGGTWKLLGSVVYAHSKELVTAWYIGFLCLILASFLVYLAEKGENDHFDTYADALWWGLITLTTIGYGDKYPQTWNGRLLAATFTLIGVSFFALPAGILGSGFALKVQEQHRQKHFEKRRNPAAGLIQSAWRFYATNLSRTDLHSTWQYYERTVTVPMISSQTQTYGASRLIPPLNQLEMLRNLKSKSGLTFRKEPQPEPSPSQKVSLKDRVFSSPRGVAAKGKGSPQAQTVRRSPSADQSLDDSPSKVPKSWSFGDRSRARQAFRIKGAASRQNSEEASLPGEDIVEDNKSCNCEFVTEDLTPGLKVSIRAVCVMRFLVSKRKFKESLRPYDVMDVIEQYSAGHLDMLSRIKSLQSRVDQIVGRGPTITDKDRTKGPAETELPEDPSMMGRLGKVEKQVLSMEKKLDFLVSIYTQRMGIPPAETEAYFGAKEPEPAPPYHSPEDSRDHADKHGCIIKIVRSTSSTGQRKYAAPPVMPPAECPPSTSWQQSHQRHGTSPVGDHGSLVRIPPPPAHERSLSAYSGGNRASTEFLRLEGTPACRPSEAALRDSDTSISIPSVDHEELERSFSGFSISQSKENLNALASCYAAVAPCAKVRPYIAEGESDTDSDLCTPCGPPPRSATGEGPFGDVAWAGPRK

For the molecule `O=C(NC(=S)Nc1ccccc1N1CCOCC1)c1ccc(-c2ccccc2F)o1`, in test [1], the activation is 147% (active). For the same molecule, the potentiation was 51.5% (active) in test [2] and 182% (active) in test [3]. For the same molecule, in test [4], the outcome was inactive.

Take `O=C(O)c1cnn(-c2ccccc2)c1-c1ccncc1`: in test [1], the activation is 145% (active). Besides, the potentiation in test [2] is 84% (active); in test [3] it was 202% (active). The outcome in test [4] was inactive.

With `CCOC(=O)C1CCN(C(=O)c2c(C)oc3c2C(=O)c2ccccc2C3=O)CC1`, the result in test [1], in test [2], in test [3] and in test [4] was inactive.

Take `O=c1c2ccccc2[nH]c(=S)n1CCC1=CCCCC1`: the activation in test [1] is 212% (active). Moreover, the potentiation in test [2] is 46% (active); in test [3], 196% (active). Further, the result in test [4] was inactive.

For `CN(C)C(=S)NC(=O)c1cccc(Cl)c1`, the result in test [1] and in test [4] was inactive. Also, the potentiation in test [2] is 19% (active); in test [3], 142% (active).

Regarding `CCN(CC)CCn1c(=S)[nH]c2cc(C(=O)NCc3ccc(C)cc3)ccc2c1=O`, the result in test [1], in test [2], in test [3] and in test [4] was inactive.

For the molecule `COCCN1CCCC(CNCc2cn(C)nc2-c2ccc(Oc3ccccc3)cc2)C1` (stereo not given), the outcome in test [1], in test [2], in test [3] and in test [4] was inactive.

On to `OC(c1ccccc1)c1cccnc1` (stereo not given), for which, in test [1], the activation was 146% (active). Moreover, the figures for the potentiation in test [2] and in test [3] were 22% (active) and 155% (active), respectively. Moreover, the result in test [4] was inactive.

Regarding `Cc1ccc(Cn2c(SCC(=O)N3CC(=O)Nc4ccccc43)nc3ccccc3c2=O)cc1`, the outcome in test [1], in test [2], in test [3] and in test [4] was inactive.

In the case of `CC(=O)c1c(O)cc(C)n(-c2ccc(F)cc2)c1=O`, the outcome in test [1], in test [2], in test [3] and in test [4] was inactive.

Turning to `O=C(c1ccccn1)c1ncc(C(F)(F)F)cc1Cl`, the result in test [1], in test [2], in test [3] and in test [4] was inactive.

On to `Cc1cc(C)c2nc(NC(=O)c3cc(C)on3)sc2c1`, for which, in test [1], the activation was 174% (active). Besides, the potentiation was 36% (active) in test [2] and 166% (active) in test [3]. For the same molecule, the outcome in test [4] was inactive.

Consider `CN(C)CCCC1(O)c2ccccc2C=Cc2ccccc21`, for which the activation in test [1] was 139% (active). Besides, in test [2], the potentiation was 29% (active). Besides, the result in test [3] and in test [4] was inactive.

On to `Cc1ccc(Cl)cc1NC(=S)N/N=C/c1cccc2ccccc12`, for which the result in test [1], in test [3] and in test [4] was inactive. The potentiation in test [2] was 32% (active).

As to `CNc1nc(N)c([N+](=O)[O-])c(Nc2cccc(F)c2)n1`, the result in test [1], in test [2], in test [3] and in test [4] was inactive.

Turning to `Cc1ccc2nc3c(cc(C(=O)NCC4CCCO4)c(=N)n3C3CCCC3)c(=O)n2c1` (stereo not given), the outcome in test [1], in test [2], in test [3] and in test [4] was inactive.

As for `CCOc1ccc(-n2cc(C(=O)Nc3cccc(C)n3)c3cc(OC)c(OC)cc3c2=O)cc1`, the result in test [1], in test [2], in test [3] and in test [4] was inactive.

On to `O=C(COc1ccccc1F)Nc1c2c(nn1-c1ccccc1)CS(=O)(=O)C2`, for which the outcome in test [1], in test [2], in test [3] and in test [4] was inactive.

Consider `O=C(NC(=S)Nc1ccccc1)c1ccc(Br)o1`, for which the result in test [1] and in test [4] was inactive. Moreover, the potentiation in test [2] is 21.5% (active); in test [3] it was 158% (active).

For the molecule `O=C(Nc1cccc(NC(=O)c2c(F)cccc2F)n1)c1c(F)cccc1F`, the outcome in test [1], in test [2], in test [3] and in test [4] was inactive.

Consider `CSc1nc(-c2ccccc2)[nH]c(=S)c1C(C)=O`, for which, in test [1], the activation was 520% (active). The values for the potentiation in test [2] and in test [3] were 138% (active) and 474% (active), respectively. The outcome in test [4] was inactive.

As for `CCCCN(CCCC)C(=S)NC(=O)C(C)(C)C`, the outcome in test [1], in test [2], in test [3] and in test [4] was inactive.

For the molecule `Cc1cccc(C(=O)NC(=S)NNC(=O)COc2ccc(Cl)cc2)c1`, the activation in test [1] is 140% (active). Moreover, the potentiation in test [2] is 52% (active); in test [3] it was 186% (active). In test [4], the result was inactive.

Take `Nc1ccc(C2(c3ccc(N)cc3)OC(=O)c3ccccc32)cc1`: the result in test [1], in test [2], in test [3] and in test [4] was inactive.

`CC(C)(C)C(=O)NC1CC2CCCC(C1)N2C(=O)Nc1ccccc1` (stereo not given): the result in test [1], in test [2], in test [3] and in test [4] was inactive.

Take `O=C(COc1ccccc1F)Nc1ccc(S(=O)(=O)NCc2ccco2)cc1`: the outcome in test [1], in test [2], in test [3] and in test [4] was inactive.

With `COCCOC(=O)N/C=C\c1nc2ccccc2c(=O)[nH]1`, the outcome in test [1], in test [2], in test [3] and in test [4] was inactive.

Regarding `COc1cc(Br)cc(/C=N/c2ncn[nH]2)c1O`, the activation in test [1] was 140% (active). Further, in test [2], the potentiation is 18.5% (active). Besides, the outcome in test [3] and in test [4] was inactive.

Regarding `C/C(=N\NC(=S)Nc1cccc(C)c1)c1ccco1`, the result in test [1] and in test [4] was inactive. Also, the potentiation in test [2] is 35% (active); in test [3], 166% (active).

With `Cc1cc(/C=N/NC(=O)CC#N)c(C)n1-c1ccc([N+](=O)[O-])cc1`, the result in test [1], in test [2], in test [3] and in test [4] was inactive.
